What was measured:
Candida albicans [1] = assay: Antifungal activity against Candida albicans cgmcc 2.2086 in presence of NH4Cl by broth dilution method; assay type: functional
Pichia kudriavzevii [2] = assay: Antifungal activity against Candida krusei cgmcc 2.1857 after 48 hrs by broth microdilution method; assay type: functional; settings: cgmcc 2.1857, 48 h
Procedure, shortened: (§1)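 Modified CLSI M27-A2 broth microdilution. Yeast were suspended in MOPS-buffered RPMI 1640 at a final (0.5−1) × 10^3 CFU/mL and mixed 1:1 with peptide serially diluted in 0.2% BSA. Plates were incubated 48 h at 28 °C and read at A492. MIC is the lowest concentration giving 95% inhibition. Run in triplicate with three biological replicates.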

Staphylococcus aureus [3] = assay: Antibacterial activity against Staphylococcus aureus ATCC 29213 after 24 hrs; assay type: functional; settings: ATCC 29213, 24 h
Procedure, shortened: (§2)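 Modified NCCLS broth microdilution. Mid-log bacteria at (0.5−1) × 10^5 CFU/mL in MHB were mixed 1:1 with peptide serially diluted in 0.2% BSA and incubated 24 h at 37 °C. Absorbance was read at 492 nm; MIC is the lowest concentration inhibiting 95% of growth. At least 3 repeats.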

Candida albicans [4] = assay: Antifungal activity against Candida albicans SP3902 after 48 hrs by broth microdilution method; assay type: functional; settings: SP3902, 48 h
Procedure, shortened: (§3)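 Modified CLSI M27-A2 broth microdilution. Yeast at (0.5−1) × 10^3 CFU/mL in MOPS-buffered RPMI 1640 was mixed 1:1 with peptide serially diluted in 0.2% BSA and incubated 48 h at 28 °C. Absorbance was read at 492 nm; MIC is the lowest concentration inhibiting 95% of growth. Triplicate, three biological replicates.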

Candida tropicalis = assay: Antifungal activity against Candida tropicalis cgmcc 2.1975 after 48 hrs by broth microdilution method; assay type: functional; settings: cgmcc 2.1975, 48 h; procedure, shortened: as §1
Candida albicans [5] = assay: Fungicidal activity against Candida albicans 14936 after 96 hrs; assay type: functional; settings: Candida albicans, 14936, 96 h; read-out: MFC99.9
Procedure, shortened: (§4)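 After the 48 h, 28 °C broth microdilution in MOPS-buffered RPMI 1640 (inoculum (0.5−1) × 10^3 CFU/mL), 50 μL from each well was plated on YM agar for a further 48 h at 28 °C. MFC is the lowest concentration killing at least 99.9% of cells. Triplicate, three biological replicates.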

Candida albicans [6] = assay: Antifungal activity against Candida albicans cgmcc 2.2086 after 48 hrs by broth microdilution method; assay type: functional; settings: cgmcc 2.2086, 48 h; procedure, shortened: as §3
[7] = Cytotoxicity against HEK293T cells assessed as cell viability at 2 to 64 uM after 24 hrs by MTT assay relative to control; assay type: cell-based, HEK-293T; settings: human, read-out: Activity
Procedure, shortened: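 MTT viability assay. RAW264.7 or HEK293T cells at (1.0−2.0) × 10^5 per well were exposed to a peptide concentration series for 24 h at 37 °C in 5% CO2. MTT was then added at 0.5 mg/mL final for 4 h; formazan was dissolved in DMSO and read at 570 nm. Results average three independent trials.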

Escherichia coli [8] = assay: Antibacterial activity against Escherichia coli ATCC 25922 after 18 hrs in presence of FeCl3 by broth dilution method; assay type: functional; settings: ATCC 25922, 18 h
Candida albicans [9] = assay: Antifungal activity against Candida albicans cgmcc 2.2086 in presence of CaCl2 by broth dilution method; assay type: functional
Candida parapsilosis [10] = assay: Fungicidal activity against Candida parapsilosis cgmcc 2.3989 after 96 hrs; assay type: functional; settings: Lodderomyces parapsilosis, cgmcc 2.3989, 96 h; read-out: MFC99.9
Procedure, shortened: (§5)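 Wells from the 48 h, 28 °C RPMI 1640/MOPS microdilution plates were plated on YM agar and incubated a further 48 h at 28 °C. MFC is the lowest concentration killing at least 99.9% of cells. Run in triplicate with three biological replicates.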

Pichia kudriavzevii [11] = assay: Fungicidal activity against Candida krusei cgmcc 2.1857 after 96 hrs; assay type: functional; settings: cgmcc 2.1857, 96 h, read-out: MFC99.9; procedure, shortened: as §5
Salmonella typhimurium [12] = assay: Antibacterial activity against Salmonella typhimurium ATCC 14028 after 24 hrs; assay type: functional, Salmonella enterica subsp. enterica serovar Typhimurium; settings: Salmonella enterica, ATCC 14028, 24 h
Procedure, shortened: (§6)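 Broth microdilution. Mid-log bacteria in MHB at a final (0.5−1) × 10^5 CFU/mL were mixed with equal volumes of peptide serially diluted in 0.2% BSA. Plates were incubated 24 h at 37 °C and read at A492. MIC is the lowest concentration inhibiting 95% of growth. Each test was repeated at least 3 times.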

Candida albicans [13] = assay: Antifungal activity against Candida albicans cgmcc 2.2086 in presence of MgCl2 by broth dilution method; assay type: functional
Escherichia coli [14] = assay: Antibacterial activity against Escherichia coli ATCC 25922 after 18 hrs in presence of ZnCl2 by broth dilution method; assay type: functional; settings: ATCC 25922, 18 h
Candida parapsilosis [15] = assay: Antifungal activity against Candida parapsilosis cgmcc 2.3989 after 48 hrs by broth microdilution method; assay type: functional; settings: Lodderomyces parapsilosis, cgmcc 2.3989, 48 h; procedure, shortened: as §1
Candida albicans [16] = assay: Antifungal activity against fluconazole-resistant Candida albicans 56214 after 48 hrs by broth microdilution method; assay type: functional; settings: Candida albicans, 56214, 48 h; procedure, shortened: as §3
Staphylococcus aureus [17] = assay: Antibacterial activity against methicillin-resistant Staphylococcus aureus ATCC 4330 after 24 hrs; assay type: functional; settings: ATCC 4330, 24 h; procedure, shortened: as §2
Salmonella typhimurium [18] = assay: Bactericidal activity against Salmonella typhimurium ATCC 14028; assay type: functional, Salmonella enterica subsp. enterica serovar Typhimurium; settings: Salmonella enterica, read-out: MBC99.9
Procedure, shortened: (§7)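 Wells from the 24 h, 37 °C MHB microdilution plates (bacteria at a final (0.5−1) × 10^5 CFU/mL; peptide diluted in 0.2% BSA) were plated on agar and incubated overnight. MBC is the lowest concentration killing >99.9% of cells. Each test was reproduced at least 3 times.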

Candida albicans [19] = assay: Antifungal activity against Candida albicans 58288 after 48 hrs by broth microdilution method; assay type: functional; settings: Candida albicans, 58288, 48 h; procedure, shortened: as §3
Staphylococcus aureus [20] = assay: Bactericidal activity against Staphylococcus aureus ATCC 29213; assay type: functional; settings: read-out: MBC99.9; procedure, shortened: as §7
Candida albicans [21] = assay: Fungicidal activity against fluconazole-resistant Candida albicans 17546 after 96 hrs; assay type: functional; settings: Candida albicans, 17546, 96 h; read-out: MFC99.9; procedure, shortened: as §4
Candida albicans [22] = assay: Antifungal activity against Candida albicans SP3876 after 48 hrs by broth microdilution method; assay type: functional; settings: SP3876, 48 h; procedure, shortened: as §3
Candida albicans [23] = assay: Antifungal activity against Candida albicans 14936 after 48 hrs by broth microdilution method; assay type: functional; settings: Candida albicans, 14936, 48 h; procedure, shortened: as §3
Candida albicans [24] = assay: Fungicidal activity against Candida albicans 58288 after 96 hrs; assay type: functional; settings: Candida albicans, 58288, 96 h; read-out: MFC99.9; procedure, shortened: as §4
Escherichia coli [25] = assay: Antibacterial activity against Escherichia coli ATCC 25922 after 18 hrs in presence of MgCl2 by broth dilution method; assay type: functional; settings: ATCC 25922, 18 h
Candida albicans [26] = assay: Antifungal activity against Candida albicans SP3903 after 48 hrs by broth microdilution method; assay type: functional; settings: SP3903, 48 h; procedure, shortened: as §3
[27] = Bactericidal activity against Salmonella pullorum ATCC 7913; assay type: functional, Salmonella enterica subsp. enterica serovar Pullorum; settings: Salmonella enterica, read-out: MBC99.9; procedure, shortened: as §7
[28] = tested on: Staphylococcus epidermidis; assay: Antibacterial activity against Staphylococcus epidermidis ATCC 12228 after 24 hrs; assay type: functional; settings: ATCC 12228, 24 h; procedure, shortened: as §6
Candida albicans [29] = assay: Fungicidal activity against Candida albicans SP3902 after 96 hrs; assay type: functional; settings: SP3902, 96 h, read-out: MFC99.9; procedure, shortened: as §4
Candida albicans [30] = assay: Antifungal activity against Candida albicans cgmcc 2.2086 in presence of FeCl3 by broth dilution method; assay type: functional

| Substance | MIC (Candida albicans [1]) [µM] | MIC95 (Pichia kudriavzevii [2]) [µM] | MIC95 (Staphylococcus aureus [3]) [µM] | MIC95 (Candida albicans [4]) [µM] | MIC95 (Candida tropicalis) [µM] | MFC (Candida albicans [5]) [µM] | MIC95 (Candida albicans [6]) [µM] | viability at 24 h, up to 64 µM [7] [%] | MIC (Escherichia coli [8]) [µM] | MIC (Candida albicans [9]) [µM] | MFC (Candida parapsilosis [10]) [µM] | MFC (Pichia kudriavzevii [11]) [µM] | MIC95 (Salmonella typhimurium [12]) [µM] | MIC (Candida albicans [13]) [µM] | MIC (Escherichia coli [14]) [µM] | MIC95 (Candida parapsilosis [15]) [µM] | MIC95 (Candida albicans [16]) [µM] | MIC95 (Staphylococcus aureus [17]) [µM] | MBC (Salmonella typhimurium [18]) [µM] | MIC95 (Candida albicans [19]) [µM] | further results |
| --- | --- | --- | --- | --- | --- | --- | --- | --- | --- | --- | --- | --- | --- | --- | --- | --- | --- | --- | --- | --- | --- |
| H-IIRRIRRII-NH2 | 64 | 16 | 64 | > 64 | 4 | > 64 | 64 | 70 to 80 | 64 | 64 | > 64 | 16 | 64 | 64 | 32 | > 64 | 64 | 64 | > 64 | > 64 | MBC (Staphylococcus aureus [20]): > 64 µM; MFC (Candida albicans [21]): > 64 µM; MIC95 (Candida albicans [22]): > 64 µM; MIC95 (Candida albicans [23]): > 64 µM; MFC (Candida albicans [24]): 64 µM; MIC (Escherichia coli [25]): 32 µM; MIC95 (Candida albicans [26]): > 64 µM; MBC [27]: > 64 µM; MIC95 [28]: 64 µM; MFC (Candida albicans [29]): > 64 µM; MIC (Candida albicans [30]): 64 µM |
| H-LLRRLRRLL-NH2 | 32 | 8 | 64 | > 64 | 4 | > 64 | 32 | 70 to 80 | 16 | 64 | > 64 | 8 | 16 | 64 | 16 | > 64 | 32 | 8 | 32 | 64 | MBC (Staphylococcus aureus [20]): 64 µM; MFC (Candida albicans [21]): > 64 µM; MIC95 (Candida albicans [22]): 32 µM; MIC95 (Candida albicans [23]): 32 µM; MFC (Candida albicans [24]): 32 µM; MIC (Escherichia coli [25]): 16 µM; MIC95 (Candida albicans [26]): 16 µM; MBC [27]: 64 µM; MIC95 [28]: 16 µM; MFC (Candida albicans [29]): > 64 µM; MIC (Candida albicans [30]): 64 µM |
| H-RLRLLLRLR-NH2 | 8 | 8 | 8 | 4 | 2 | 4 | 8 | 70 to 80 | 4 | 64 | > 64 | 8 | 4 | 8 | 8 | > 64 | 8 | 4 | 8 | 8 | MBC (Staphylococcus aureus [20]): 8 µM; MFC (Candida albicans [21]): 16 µM; MIC95 (Candida albicans [22]): 4 µM; MIC95 (Candida albicans [23]): 4 µM; MFC (Candida albicans [24]): 16 µM; MIC (Escherichia coli [25]): 4 µM; MIC95 (Candida albicans [26]): 8 µM; MBC [27]: 8 µM; MIC95 [28]: 4 µM; MFC (Candida albicans [29]): 8 µM; MIC (Candida albicans [30]): 8 µM |
| H-RWRWWWRWR-NH2 | 8 | 4 | 4 | 8 | 2 | 8 | 8 | 70 to 80 | 4 | 32 | 32 | 8 | 4 | 8 | 2 | 16 | 4 | 2 | 4 | 4 | MBC (Staphylococcus aureus [20]): 16 µM; MFC (Candida albicans [21]): 2 µM; MIC95 (Candida albicans [22]): 4 µM; MIC95 (Candida albicans [23]): 8 µM; MFC (Candida albicans [24]): 8 µM; MIC (Escherichia coli [25]): 2 µM; MIC95 (Candida albicans [26]): 8 µM; MBC [27]: 8 µM; MIC95 [28]: 4 µM; MFC (Candida albicans [29]): 16 µM; MIC (Candida albicans [30]): 8 µM |

From ChEMBL document CHEMBL4177755, “Combating Drug-Resistant Fungi with Novel Imperfectly Amphipathic Palindromic Peptides” (J Med Chem, 2018)
